Reference: the RNAGym collection of RNA variant scans (doi:10.1126/science.aae0568)
This sample holds only a part of the variants without activity.

B1: tRNA (parent)
chain: GUUCCGUUGGCGUAAUGGUAACGCGUCUCCCUCCUAAGGAGAAGACUGCGGGUUCGAGUCCCGUACGGAACG

Variants of: B1
Test: yeast fitness relative to wild type (ratio to wild type); higher = fitter; tRNA-Arg(CCU), competitive growth, 37 C, YPD
Outline: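 The tRNA-Arg(CCU) gene variants were made by chemical synthesis with a 3% per-site mutation rate at 69 sites and inserted at the native genomic locus of Saccharomyces cerevisiae. After pooling, the strains were competed in YPD at 37°C for 24 hours in six parallel replicates. Gene amplicons from the start population and each end population were read by 100-nucleotide paired-end sequencing, and Darwinian fitness relative to wild type was taken from genotype frequency changes. Genotypes needed ≥ 100 starting reads, and estimates < 0.5 were set to 0.5.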

First: C4A C33U A65C
Second: C4A G17A
The yeast fitness of the first is lower: ≤ 0.5 for the first, 0.718 for the second.

Going from C4A G10C U26A U64A to C4A U8G U64C, the yeast fitness rises from ≤ 0.5 to 0.545.

C4A U7A A14G G17C and C4A C5U C24G A45U C66U cannot be ordered by yeast fitness: ≤ 0.5 for the first, ≤ 0.5 for the second.

C4A C11U C29G C34A G39C and C4A G6C C55U G68C cannot be ordered by yeast fitness: ≤ 0.5 for the first, ≤ 0.5 for the second.

Going from C4A U54C C61G to C4A C22U C30A, the yeast fitness rises from ≤ 0.5 to 0.504.

First: C4A C30A A40G
Second: C4A C24G G44C G68U
The yeast fitness of the first is higher: 0.74 for the first, 0.562 for the second.

C4A U8A G18A C27U A45U and C4A C34G C46G G56A cannot be ordered by yeast fitness: ≤ 0.5 for the first, ≤ 0.5 for the second.

C4A C5U U19A A42G and C4A C5U C11G C30A cannot be ordered by yeast fitness: ≤ 0.5 for the first, ≤ 0.5 for the second.

Compared with C4A G6A U28G A37G, C4A G25C U32A A40C is lower in yeast fitness: 0.738 for the first, ≤ 0.5 for the second.

C4A G23C C31U A36C A43C G50C A70U and C4A G10A U54A cannot be ordered by yeast fitness: ≤ 0.5 for the first, ≤ 0.5 for the second.

C4A U7A U8G and C4A G25A C29A A37G G50C C60G G63A cannot be ordered by yeast fitness: ≤ 0.5 for the first, ≤ 0.5 for the second.

Compared with C4A G10A A14G C31A, C4A G18C C46G is higher in yeast fitness: ≤ 0.5 for the first, 0.503 for the second.

Compared with C4A C33A, C4A C30G C66A is lower in yeast fitness: 0.705 for the first, ≤ 0.5 for the second.

C4A G6A G25A C29G A57G and C4A C24G A69U cannot be ordered by yeast fitness: ≤ 0.5 for the first, ≤ 0.5 for the second.

C4A U32C U59G and C4A G10A G23A cannot be ordered by yeast fitness: ≤ 0.5 for the first, ≤ 0.5 for the second.

C4A U16C G17A G56C and C4A U7C A21C C22U G50C A70U cannot be ordered by yeast fitness: ≤ 0.5 for the first, ≤ 0.5 for the second.

C4A C5A C66A A69C and C4A U28G G48A C49G G50U cannot be ordered by yeast fitness: ≤ 0.5 for the first, ≤ 0.5 for the second.

C4A C33U A37G and C4A U7A U35C cannot be ordered by yeast fitness: ≤ 0.5 for the first, ≤ 0.5 for the second.

First: C4A C49U A65U
Second: C4A G38A G51A
The yeast fitness of the first is lower: ≤ 0.5 for the first, 0.54 for the second.

First: C4A C60G
Second: C4A C60A
The yeast fitness of the first is lower: 0.61 for the first, 0.676 for the second.

First: C4A C46G
Second: C4A C5A C22A U28G C33G A57G C62A
The yeast fitness of the first is higher: 0.847 for the first, ≤ 0.5 for the second.

Compared with C4A U19G A69C, C4A U16A is higher in yeast fitness: 0.587 for the first, 0.823 for the second.

Compared with C4A U16C, C4G A14C G25C A45U U47A A57U is lower in yeast fitness: 0.702 for the first, ≤ 0.5 for the second.

C4G A14U C24U C49G and C4A C24G C61A C66U cannot be ordered by yeast fitness: ≤ 0.5 for the first, ≤ 0.5 for the second.

C4A G9C C11G A21C C55U C62U G67C and C4A G17A G18A G25A C55A cannot be ordered by yeast fitness: ≤ 0.5 for the first, ≤ 0.5 for the second.

C4A C24G G25C A45G C60A and C4A C29U C30G C49U cannot be ordered by yeast fitness: ≤ 0.5 for the first, ≤ 0.5 for the second.

Compared with C4A C24G G63A C66A, C4A C31G is higher in yeast fitness: ≤ 0.5 for the first, 0.758 for the second.

First: C4A U26G G44C G58A G68C
Second: C4G A14C G25C A45U A57U
The yeast fitness of the first is higher: 0.558 for the first, 0.55 for the second.

C4A G9A A45G and C4A G18A C27U U28G C33G A36G cannot be ordered by yeast fitness: ≤ 0.5 for the first, ≤ 0.5 for the second.

Going from C4A C49U C55A C66U to C4A G10A G56C C60G C66U, the yeast fitness falls from 0.545 to ≤ 0.5.

Compared with C4A G9C C11G G44A C60U G67C, C4A C27U C66U is higher in yeast fitness: ≤ 0.5 for the first, 0.66 for the second.

Going from C4A G6A A21C C24U to C4A G6A C11A C22U C29U C61A G67A, the yeast fitness falls from 0.562 to ≤ 0.5.

Going from C4A C34G C61A to C4A U13A G50A, the yeast fitness rises from ≤ 0.5 to 0.613.

First: C4A U35G
Second: C4A U26A U32G U53A C62A G68C
The yeast fitness of the first is higher: 0.564 for the first, ≤ 0.5 for the second.

C4A C30U A57G A65U and C4A G17C G23C A45C C66U cannot be ordered by yeast fitness: ≤ 0.5 for the first, ≤ 0.5 for the second.

Compared with C4A C61G, C4A C61U is higher in yeast fitness: 0.71 for the first, 0.911 for the second.

First: C4A U32C
Second: C4A C29U C55U G63A
The yeast fitness of the first is higher: 0.912 for the first, ≤ 0.5 for the second.

First: C4A C5U C22U C34A C49U C62U
Second: C4A C5U C24G A45U
The yeast fitness of the first is lower: ≤ 0.5 for the first, 0.649 for the second.

C4G A14G G52A and C4A G18C C31U A57G U64C cannot be ordered by yeast fitness: ≤ 0.5 for the first, ≤ 0.5 for the second.

Going from C4A U28C to C4A U7A U8A C46A G48A U64G, the yeast fitness falls from 0.64 to ≤ 0.5.

C4A C30U C55U and C4A G6C U8A A20C A21U C33U C46U A57G cannot be ordered by yeast fitness: ≤ 0.5 for the first, ≤ 0.5 for the second.

C4A G39C C49A and C4A C29G A40U cannot be ordered by yeast fitness: ≤ 0.5 for the first, ≤ 0.5 for the second.

Going from C4G A14C A20G to C4A C5A C30A C31U C33A A45U, the yeast fitness falls from 0.619 to ≤ 0.5.

Going from C4A G38C G68A A69C to C4A G10A, the yeast fitness rises from ≤ 0.5 to 0.819.

C4A C22G C33U A40U U59A and C4A C5G A20C A40U A65C cannot be ordered by yeast fitness: ≤ 0.5 for the first, ≤ 0.5 for the second.

C4A C46G C60G and C4A G23A U35G C61A cannot be ordered by yeast fitness: ≤ 0.5 for the first, ≤ 0.5 for the second.

C4A C5G C27U U53A A69U and C4A C30G C49G cannot be ordered by yeast fitness: ≤ 0.5 for the first, ≤ 0.5 for the second.

Compared with C4A C30G C49U, C4A G18A C34G C66U is lower in yeast fitness: 0.566 for the first, ≤ 0.5 for the second.

First: C4A C24G C33G G63C
Second: C4A U19A C27U
The yeast fitness of the first is lower: ≤ 0.5 for the first, 0.562 for the second.

C4A G17C G23C and C4A G6A C33U A43U C49G G50C C61U C66U cannot be ordered by yeast fitness: ≤ 0.5 for the first, ≤ 0.5 for the second.

Compared with C4A C34G C66U, C4A G9C C11G A45C is lower in yeast fitness: 0.576 for the first, 0.508 for the second.

C4A G25C C34U A57C and C4A G25U A65C cannot be ordered by yeast fitness: ≤ 0.5 for the first, ≤ 0.5 for the second.

Going from C4A C27U C61U to C4A U28G C31U A40C A57G, the yeast fitness falls from 0.62 to ≤ 0.5.

C4A C11U C30U G39C C55G and C4A C24G G44C C62G cannot be ordered by yeast fitness: ≤ 0.5 for the first, ≤ 0.5 for the second.

Going from C4A G10C C33U C46G U54A to C4A C24A A42G, the yeast fitness rises from ≤ 0.5 to 0.603.

Compared with C4A G12C A21C C22G C55A C60U C62G A69C, C4A G58A is higher in yeast fitness: ≤ 0.5 for the first, 0.878 for the second.

First: C4A C30U A40G
Second: C4A C24U G58A C62U
The yeast fitness of the first is lower: 0.542 for the first, 0.587 for the second.

C4G A14G A37U G38A and C4A G9C C30A G39A G58A cannot be ordered by yeast fitness: ≤ 0.5 for the first, ≤ 0.5 for the second.

First: C4A G23A A40C U53C
Second: C4A C31A G56A
The yeast fitness of the first is lower: ≤ 0.5 for the first, 0.649 for the second.

C4A C5G C66U A70G and C4A C33A C60A U64C cannot be ordered by yeast fitness: ≤ 0.5 for the first, ≤ 0.5 for the second.

Compared with C4A C24U C29U, C4A G56A is higher in yeast fitness: ≤ 0.5 for the first, 0.88 for the second.

C4A C5G A36U G63A and C4A U35C A57U cannot be ordered by yeast fitness: ≤ 0.5 for the first, ≤ 0.5 for the second.

Compared with C4A C22U C60U G67C, C4A G23A C29U C34G G38C U54A A57C is higher in yeast fitness: 0.519 for the first, 0.602 for the second.

Compared with C4A C31U C46A, C4A C22G C27U is lower in yeast fitness: 0.726 for the first, 0.522 for the second.

C4A C30G C31U C55A C61G G67A and C4A U16C G17A G56A C61U cannot be ordered by yeast fitness: ≤ 0.5 for the first, ≤ 0.5 for the second.

First: C4A U7G G12C
Second: C4A C5A A20U C31U C49U
The yeast fitness of the first is higher: 0.549 for the first, ≤ 0.5 for the second.

Compared with C4A C29G C34G C49U, C4A G12A C31U U59A G63A is lower in yeast fitness: 0.557 for the first, ≤ 0.5 for the second.

C4A C5U C22U C49U and C4A C30G G50A cannot be ordered by yeast fitness: ≤ 0.5 for the first, ≤ 0.5 for the second.

First: C4A G18A G25C
Second: C4A C5G U8A C30A G67C
The yeast fitness of the first is higher: 0.515 for the first, ≤ 0.5 for the second.

Going from C4A U7A A20U C27G C29U C62G to C4A C22G C29U, the yeast fitness rises from 0.549 to 0.556.

C4A U7G C27U A45C and C4A U13C A20C C34A G39C A43U cannot be ordered by yeast fitness: ≤ 0.5 for the first, ≤ 0.5 for the second.

C4A G39C C66U and C4A C29U G67A cannot be ordered by yeast fitness: ≤ 0.5 for the first, ≤ 0.5 for the second.

C4A U26G U53G and C4A G6A A14G C60U cannot be ordered by yeast fitness: ≤ 0.5 for the first, ≤ 0.5 for the second.

C4A U32A G38C U47A and C4A C5U C27U A37G cannot be ordered by yeast fitness: ≤ 0.5 for the first, ≤ 0.5 for the second.

Going from C4A C31G A40U to C4A C31G A40C, the yeast fitness falls from 0.62 to ≤ 0.5.

C4A C24U A36U G39C C46G C55A C66G and C4A U32C A40U C49G G68C cannot be ordered by yeast fitness: ≤ 0.5 for the first, ≤ 0.5 for the second.

C4A C31A C33U and C4A C24G A37G G50C cannot be ordered by yeast fitness: ≤ 0.5 for the first, ≤ 0.5 for the second.

C4A G41A A42C U59A and C4A C11G G51C cannot be ordered by yeast fitness: ≤ 0.5 for the first, ≤ 0.5 for the second.

Going from C4A G23A C33G to C4A C5U G58C U64A, the yeast fitness falls from 0.655 to 0.572.

First: C4A G17A G41A U47C G50C
Second: C4A C31U A42C C66A
The yeast fitness of the first is lower: ≤ 0.5 for the first, 0.523 for the second.

Compared with C4G A14C C24G U53C C62G, C4A C24A G52C A57C U59A is higher in yeast fitness: ≤ 0.5 for the first, 0.57 for the second.

C4G A14C G51C and C4A C27G C29G G68U cannot be ordered by yeast fitness: ≤ 0.5 for the first, ≤ 0.5 for the second.

C4A G6C C55U and C4A U13A G18A G68C cannot be ordered by yeast fitness: ≤ 0.5 for the first, ≤ 0.5 for the second.

In the case of C4A U26A U32G A65G, the yeast fitness is reported as 0.793.
